Reference: ChEMBL document CHEMBL1133085, “Synthesis, antibacterial, and cytotoxic evaluation of certain 7-substituted norfloxacin derivatives” (2000)
≈ marks a conversion by molar mass, not a printed value.

Assays:
Assay type in all cases: functional
UO-31 = test: In vitro inhibitory activity for human renal cancer cell line UO-31 was determined.
Summary of the method: (§1)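 NCI in vitro human tumour cell line panel screen. Growth inhibition is expressed as log GI₅₀ (M), the concentration reducing cell growth to 50% of controls. The mean is the average log GI₅₀ across all cell lines tested.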

CAKI-1 = test: In vitro inhibitory activity for human renal cancer cell line CAK-1 was determined.; summary of the method: as §1
[1] = Mean value (average log GI50) over all cell lines tested; summary of the method: as §1
Enterococcus faecalis = test: In vitro antimicrobial activity against Enterococcus faecalis (vancomycin-resistant) was determined
Summary of the method: (§2)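 Broth dilution in tryptic soy broth with 7% calf serum against clinical isolates (vancomycin-resistant E. faecalis; erythromycin/ampicillin-resistant S. pneumoniae) at 1-5 × 10⁵ CFU/mL. DMSO serial dilutions were added 1:100, giving a top concentration of 300 µM and at most 1% DMSO. Incubated 20-72 h at 37 °C. MIC (µM) read by visual turbidity or microscopy. Vehicle and reference controls; duplicate.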

Proteus vulgaris = test: In vitro antimicrobial activity against Proteus vulgaris was determined
Summary of the method: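 MIC determined in Mueller-Hinton broth inoculated at 1-5 × 10⁵ CFU/mL. DMSO serial dilutions of compounds were used, with a top final concentration of 300 µM and DMSO at most 1%. Incubation was at 37 °C for 20-72 h. Growth was judged by turbidity or microscopy. Vehicle and reference controls were included, with duplicate assays.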

[2] = In vitro antimicrobial activity against Mycobacterium ranae was determined
Summary of the method: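 MIC determined in brain heart infusion broth containing 1-5 × 10⁵ CFU/mL. Compounds in DMSO were serially diluted, starting at 300 µM final with 1% DMSO maximum. Incubation was at 37 °C for 20-72 h, with visual turbidity or microscope read-out. Vehicle and reference controls were included, and assays were run in duplicate.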

Escherichia coli = test: In vitro antimicrobial activity against Escherichia coli was determined
Summary of the method: (§3)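 Broth microdilution MIC in nutrient broth with 1-5 × 10⁵ CFU/mL inoculum. Compounds were dissolved in 100% DMSO and serially diluted in DMSO, starting at 300 µM final with at most 1% DMSO. Plates were incubated at 37 °C for 20-72 h. MIC was read by visual turbidity or microscopy. Vehicle and reference controls were included, and tests were run in duplicate.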

[3] = In vitro antimicrobial activity against […] (erythromycin and ampicillin-resistant) was determined; conditions: Streptococcus pneumoniae; summary of the method: as §2
RXF 393 = test: In vitro inhibitory activity for human renal cancer cell line RXF-393 was determined.; summary of the method: as §1
Staphylococcus aureus = test: In vitro antimicrobial activity against Staphylococcus aureus (methicillin-resistant) was determined
Summary of the method: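 MRSA in Mueller-Hinton broth at 1-5 × 10⁵ CFU/mL. Compound serial dilutions in 100% DMSO were added 1:100, giving a maximal test concentration of 300 µM and at most 1% DMSO. Plates were held 20-72 h at 37 °C. MIC (µM) was taken from visual turbidity or microscopic growth. Vehicle and reference-agent controls; run in duplicate.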

Klebsiella pneumoniae = test: In vitro antimicrobial activity against Klebsiella pneumoniae was determined; summary of the method: as §3
Pseudomonas aeruginosa = test: In vitro antimicrobial activity against Pseudomonas aeruginosa was determined; summary of the method: as §3

C=C1CC(CN2CCN(c3cc4c(cc3F)c(=O)c(C(=O)O)cn4CC)CC2)(c2ccc(OC)cc2)OC1=O (configuration not stated) showed a GI50 (UO-31) of 2.75 µM, a GI50 (CAKI-1) of 5.13 µM and a Mean [1] of -5.19.
CCn1cc(C(=O)O)c(=O)c2cc(F)c(N3CCN(C/C(C)=N/O)CC3)cc21 showed a GI50 (UO-31) of 39.8 µM, an MIC (Enterococcus faecalis) of 30 µM (≈ 11.7 µg/mL) and an MIC (Proteus vulgaris) of 2 µM (≈ 0.781 µg/mL). The GI50 (CAKI-1) was over 100 µM, the Mean [1] was over -4 and the MIC [2] was 32 µM (≈ 12.5 µg/mL). For the same molecule, the MIC (Escherichia coli) was 0.51 µM (≈ 0.199 µg/mL), the MIC [3] was 30 µM (≈ 11.7 µg/mL) and the GI50 (RXF 393) was over 100 µM. For the same molecule, the MIC (Staphylococcus aureus) was 0.51 µM (≈ 0.199 µg/mL), the MIC (Klebsiella pneumoniae) was 0.13 µM (≈ 0.0508 µg/mL) and the MIC (Pseudomonas aeruginosa) was 16 µM (≈ 6.25 µg/mL).
In the case of CCn1cc(C(=O)O)c(=O)c2cc(F)c(N3CCN(C/C(=N/O)c4ccccc4)CC3)cc21, the GI50 (UO-31) is reported as 0.309 µM, the MIC (Enterococcus faecalis) is reported as over 200 µM and the MIC (Proteus vulgaris) is reported as 3.45 µM (≈ 1.56 µg/mL). The GI50 (CAKI-1) was 32.4 µM, the Mean [1] was -4.53 and the MIC [2] was 55.3 µM (≈ 25 µg/mL). The MIC (Escherichia coli) was 0.86 µM (≈ 0.389 µg/mL), the MIC [3] was over 200 µM and the GI50 (RXF 393) was 36.3 µM. For the same molecule, the MIC (Staphylococcus aureus) was 0.44 µM (≈ 0.199 µg/mL), the MIC (Klebsiella pneumoniae) was 0.22 µM (≈ 0.0995 µg/mL) and the MIC (Pseudomonas aeruginosa) was 13.8 µM (≈ 6.24 µg/mL).
CCn1cc(C(=O)O)c(=O)c2cc(F)c(N3CCN(CC(=O)c4ccc(OC)cc4)CC3)cc21 showed an MIC (Enterococcus faecalis) of over 200 µM, an MIC (Proteus vulgaris) of 0.83 µM (≈ 0.388 µg/mL) and an MIC [2] of over 200 µM. For the same molecule, the MIC (Escherichia coli) was 0.83 µM (≈ 0.388 µg/mL), the MIC [3] was over 200 µM and the MIC (Staphylococcus aureus) was 6.7 µM (≈ 3.13 µg/mL). The MIC (Klebsiella pneumoniae) was 0.053 µM (≈ 0.0248 µg/mL) and the MIC (Pseudomonas aeruginosa) was 13.4 µM (≈ 6.26 µg/mL).
For C=C1CC(CN2CCN(c3cc4c(cc3F)c(=O)c(C(=O)O)cn4CC)CC2)(c2ccccc2)OC1=O (configuration not stated), the GI50 (UO-31) was 1.58 µM, the MIC (Proteus vulgaris) was over 200 µM and the GI50 (CAKI-1) was 1.86 µM. It also gave a Mean [1] of -5.47, an MIC [2] of over 200 µM and an MIC (Escherichia coli) of 98.9 µM (≈ 50 µg/mL). The MIC (Staphylococcus aureus) was 1.54 µM (≈ 0.779 µg/mL), the MIC (Klebsiella pneumoniae) was 12.4 µM (≈ 6.27 µg/mL) and the MIC (Pseudomonas aeruginosa) was over 200 µM.
Work on CCn1cc(C(=O)O)c(=O)c2cc(F)c(N3CCN(C/C(=N/O)c4ccc(F)cc4)CC3)cc21 yielded a GI50 (UO-31) of 0.132 µM, an MIC (Enterococcus faecalis) of over 200 µM and an MIC (Proteus vulgaris) of 6.38 µM (≈ 3 µg/mL). It also gave a GI50 (CAKI-1) of 1.91 µM, a Mean [1] of -4.67 and an MIC [2] of over 200 µM. For the same molecule, the MIC (Escherichia coli) was 6.38 µM (≈ 3 µg/mL), the MIC [3] was over 200 µM and the GI50 (RXF 393) was 0.17 µM. The MIC (Staphylococcus aureus) was 2.13 µM (≈ 1 µg/mL), the MIC (Klebsiella pneumoniae) was 0.21 µM (≈ 0.0988 µg/mL) and the MIC (Pseudomonas aeruginosa) was over 200 µM.
CCn1cc(C(=O)O)c(=O)c2cc(F)c(N3CCN(C/C(=N\O)c4ccc(Cl)cc4)CC3)cc21 showed a GI50 (UO-31) of 0.0288 µM, an MIC (Enterococcus faecalis) of over 200 µM and an MIC (Proteus vulgaris) of 6.16 µM (≈ 3 µg/mL). It also gave a GI50 (CAKI-1) of 0.398 µM, a Mean [1] of -5.03 and an MIC [2] of over 200 µM. For the same molecule, the MIC (Escherichia coli) was 6.16 µM (≈ 3 µg/mL), the MIC [3] was over 200 µM and the GI50 (RXF 393) was 0.724 µM. It also gave an MIC (Staphylococcus aureus) of over 200 µM, an MIC (Klebsiella pneumoniae) of 0.21 µM (≈ 0.102 µg/mL) and an MIC (Pseudomonas aeruginosa) of over 200 µM.
CCn1cc(C(=O)O)c(=O)c2cc(F)c(N3CCN(C/C(=N\O)c4ccc(OC)cc4)CC3)cc21 showed a GI50 (UO-31) of 0.55 µM, an MIC (Enterococcus faecalis) of 3.23 µM (≈ 1.56 µg/mL) and an MIC (Proteus vulgaris) of 3.23 µM (≈ 1.56 µg/mL). It also gave a GI50 (CAKI-1) of 6.92 µM, a Mean [1] of -4.5 and an MIC [2] of 104 µM (≈ 50.2 µg/mL). It also gave an MIC (Escherichia coli) of 1.62 µM (≈ 0.782 µg/mL), an MIC [3] of 13 µM (≈ 6.27 µg/mL) and an MIC (Staphylococcus aureus) of 0.41 µM (≈ 0.198 µg/mL). It also gave an MIC (Klebsiella pneumoniae) of 0.027 µM (≈ 0.013 µg/mL) and an MIC (Pseudomonas aeruginosa) of 25.9 µM (≈ 12.5 µg/mL).
CCn1cc(C(=O)O)c(=O)c2cc(F)c(N3CCNCC3)cc21 [NORFLOXACIN] gave an MIC (Enterococcus faecalis) of 9.8 µM (≈ 3.13 µg/mL), an MIC (Proteus vulgaris) of 0.16 µM (≈ 0.0511 µg/mL) and an MIC [2] of 9.8 µM (≈ 3.13 µg/mL). For the same molecule, the MIC (Escherichia coli) was 0.63 µM (≈ 0.201 µg/mL), the MIC [3] was 19.6 µM (≈ 6.26 µg/mL) and the MIC (Staphylococcus aureus) was 4.89 µM (≈ 1.56 µg/mL). The MIC (Klebsiella pneumoniae) was 0.041 µM (≈ 0.0131 µg/mL) and the MIC (Pseudomonas aeruginosa) was 1.22 µM (≈ 0.39 µg/mL).
